Tests used:
[1] = system: MDA-MB-468; experiment: Growth inhibition of human MDA-MB-468 cells assessed as cell growth at 10 uM after 48 hrs by sulforhodamine B assay; type: functional; conditions: MDA-MB-468, 48 h, read-out: Activity
Summary of the method: (§1)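 Single-dose NCI-60 screen: adherent cells in RPMI 1640 with 5% FBS were exposed to 10 µM for 48 h at 37 °C after a 24 h preincubation. They were fixed in situ with cold TCA (10% final), stained with 0.4% SRB in 1% acetic acid, solubilized in 10 mM Tris base, and read at 515 nm. Percent growth was taken relative to time-zero and control plates.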

[2] = Growth inhibition of human Hs 578T cells assessed as cell growth at 10 uM after 48 hrs by sulforhodamine B assay; type: functional; conditions: read-out: Activity
Summary of the method: (§2)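 NCI-60 single-dose screen at 10 µM: cells in RPMI 1640 with 5% FBS, preincubated 24 h, then exposed 48 h at 37 °C. TCA fixation (16% final for suspension cells), SRB staining, absorbance 515 nm. Percent growth relative to time-zero and untreated control plates; negative values indicate cell kill.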

[3] = system: DU-145; experiment: Growth inhibition of human DU145 cells assessed as cell growth at 10 uM after 48 hrs by sulforhodamine B assay; type: functional; conditions: DU-145, 48 h, read-out: Activity; summary of the method: as §2
[4] = system: PC-3; experiment: Growth inhibition of human PC3 cells assessed as cell growth at 10 uM after 48 hrs by sulforhodamine B assay; type: functional; conditions: PC-3, 48 h, read-out: Activity; summary of the method: as §1
[5] = system: SN12C; experiment: Growth inhibition of human SN12C cells assessed as cell growth at 10 uM after 48 hrs by sulforhodamine B assay; type: functional; conditions: read-out: Activity
Summary of the method: (§3)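 Single-dose NCI-60 test at 10 µM. Cells were grown in RPMI 1640 with 5% FBS and 2 mM L-glutamine, preincubated 24 h, with T0 plates TCA-fixed. Exposure was 48 h at 37 °C, 5% CO2. Cells were fixed with cold TCA (final 10%, 4 °C, 60 min), stained with SRB and read at 515 nm. Percent growth was taken relative to T0 and untreated control; negative values denote cell kill.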

[6] = system: UACC-62; experiment: Growth inhibition of human UACC62 cells assessed as cell growth at 10 uM after 48 hrs by sulforhodamine B assay; type: functional; conditions: UACC-62, 48 h, read-out: Activity; summary of the method: as §3
[7] = system: SK-MEL-28; experiment: Growth inhibition of human SK-MEL-28 cells assessed as cell growth at 10 uM after 48 hrs by sulforhodamine B assay; type: functional; conditions: SK-MEL-28, 48 h, read-out: Activity; summary of the method: as §1
[8] = system: U-251; experiment: Growth inhibition of human U251 cells assessed as cell growth at 10 uM after 48 hrs by sulforhodamine B assay; type: functional; conditions: U-251, 48 h, read-out: Activity; summary of the method: as §3
[9] = Growth inhibition of human HCC2998 cells assessed as cell growth at 10 uM after 48 hrs by sulforhodamine B assay; type: functional; conditions: HCC 2998, 48 h, read-out: Activity; summary of the method: as §2
[10] = system: NCI-H322M; experiment: Growth inhibition of human NCI-H322M cells assessed as cell growth at 10 uM after 48 hrs by sulforhodamine B assay; type: functional; conditions: read-out: Activity; summary of the method: as §1
[11] = system: CCRF-CEM; experiment: Growth inhibition of human CCRF-CEM cells assessed as cell growth at 10 uM after 48 hrs by sulforhodamine B assay; type: functional; conditions: read-out: Activity; summary of the method: as §2
[12] = system: RXF 393; experiment: Growth inhibition of human RXF393 cells after 48 hrs by sulforhodamine B assay; type: functional; conditions: RXF 393, 48 h
Summary of the method: (§4)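 NCI-60 panel cells grown in RPMI 1640 with 5% FBS and 2 mM L-glutamine, seeded at 5000–40,000 cells/well and preincubated 24 h. Five 10-fold dilutions (0.001–100 µM) from DMSO stocks were added for 48 h at 37 °C. Adherent cells were fixed with cold TCA (10% final) for 60 min at 4 °C, stained with 0.4% SRB, and read at 515 nm. GI50 was set where 100×(T−T0)/(C−T0)=50.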

[13] = system: CAKI-1; experiment: Growth inhibition of human CAKI-1 cells after 48 hrs by sulforhodamine B assay; type: functional; conditions: CAKI-1, 48 h
Summary of the method: (§5)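 NCI-60 screen: cells in RPMI 1640 with 5% FBS and 2 mM glutamine, 5000–40,000 cells/well, preincubated 24 h. Five concentrations (10-fold dilutions; 100 to 0.001 µM) applied for 48 h at 37 °C. TCA fixation, SRB stain, absorbance at 515 nm. Time-zero plates included; GI50 where 100×(T−T0)/(C−T0)=50.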

[14] = system: ACHN; experiment: Growth inhibition of human ACHN cells after 48 hrs by sulforhodamine B assay; type: functional; summary of the method: as §5
[15] = system: M14; experiment: Growth inhibition of human M14 cells after 48 hrs by sulforhodamine B assay; type: functional; conditions: M14, 48 h; summary of the method: as §5
[16] = system: LOX IMVI; experiment: Growth inhibition of human LOXIMVI cells after 48 hrs by sulforhodamine B assay; type: functional; summary of the method: as §5
[17] = system: SNB-19; experiment: Growth inhibition of human SNB19 cells after 48 hrs by sulforhodamine B assay; type: functional; conditions: SNB-19, 48 h
Summary of the method: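 NCI-60 five-dose screen. Cells were grown in RPMI 1640 with 5% FBS and 2 mM L-glutamine, plated at 5000–40,000 cells/well and incubated 24 h before dosing, with T0 plates TCA-fixed. DMSO stocks were diluted to doses of […] and exposed 48 h at 37 °C, 5% CO2. Cells were fixed with cold TCA (final 10%, 60 min, 4 °C), stained with 0.4% SRB in 1% acetic acid for 10 min, solubilized in 10 mM trizma base and read at 515 nm. GI50 is where 100×(T−T0)/(C−T0)=50.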

[18] = system: SF-295; experiment: Growth inhibition of human SF295 cells after 48 hrs by sulforhodamine B assay; type: functional; conditions: SF-295, 48 h; summary of the method: as §4
[19] = system: SF-539; experiment: Growth inhibition of human SF539 cells after 48 hrs by sulforhodamine B assay; type: functional; conditions: SF-539, 48 h; summary of the method: as §4
[20] = system: KM12; experiment: Growth inhibition of human KM12 cells after 48 hrs by sulforhodamine B assay; type: functional; conditions: KM12, 48 h; summary of the method: as §5
[21] = system: HOP-62; experiment: Growth inhibition of human HOP62 cells after 48 hrs by sulforhodamine B assay; type: functional; conditions: HOP-62, 48 h; summary of the method: as §5
[22] = system: RPMI-8226; experiment: Growth inhibition of human RPMI8226 cells after 48 hrs by sulforhodamine B assay; type: functional; conditions: RPMI-8226, 48 h
Summary of the method: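 NCI-60 suspension lines in RPMI 1640 with 5% FBS and 2 mM L-glutamine, preincubated 24 h. A five-concentration 10-fold series (0.001–100 µM) was given for 48 h at 37 °C. Settled cells were fixed with 80% TCA (16% final), stained with SRB, and read at 515 nm. GI50 was taken where 100×(T−T0)/(C−T0)=50, with T0 plates fixed at drug addition.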

[23] = system: CCRF-CEM; experiment: Growth inhibition of human CCRF-CEM cells after 48 hrs by sulforhodamine B assay; type: functional; summary of the method: as §5
[24] = system: MDA-MB-231; experiment: Antiproliferative activity against human MDA-MB-231 cells by MTT assay; type: functional, cell-based
Summary of the method: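 Cells plated at 8 × 10^3/well (MDA-MB-231) or 10^4/well (MCF7) in 96-well plates. Compounds fed in media with 5% FBS (MDA-MB-231) or 1% FBS (MCF7). MTT read-out of viable cells.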

Work on CC(C)=CCC/C(C)=C/CC/C(C)=C/CC[C@]1(C)CCc2c3c(cc(C)c2O1)OCN(CCCCO)C3 yielded a growth at 10 µM [1] of -63.2%, a growth at 10 µM [2] of 44.8% and a growth at 10 µM [3] of 2.95%. It also gave a growth at 10 µM [4] of 61.4%, a growth at 10 µM [5] of 19.3% and a growth at 10 µM [6] of 68.5%. It also gave a growth at 10 µM [7] of 0.63%, a growth at 10 µM [8] of -90.5% and a growth at 10 µM [9] of -88.7%. For the same molecule, the growth at 10 µM [10] was 48.5%, the growth at 10 µM [11] was -0.6% and the GI50 [12] was 4.68 µM. The GI50 [13] was 15.2 µM, the GI50 [14] was 16.3 µM and the GI50 [15] was 21 µM. It also gave a GI50 [16] of 11.3 µM, a GI50 [17] of 16 µM and a GI50 [18] of 18.2 µM. The GI50 [19] was 19.1 µM, the GI50 [20] was 11.9 µM and the GI50 [21] was 16.2 µM. For the same molecule, the GI50 [22] was 20.4 µM, the GI50 [23] was 14.5 µM and the IC50 [24] was > 5 µM.

With CC(C)=CCC/C(C)=C/CC/C(C)=C/CC[C@]1(C)CCc2c3c(cc(C)c2O1)OCN(CCCCCO)C3 the growth at 10 µM [1] was 43%, the growth at 10 µM [2] was 36.6% and the growth at 10 µM [3] was 37.2%. The growth at 10 µM [4] was 63.7%, the growth at 10 µM [5] was 67.4% and the growth at 10 µM [6] was 93.2%. It also gave a growth at 10 µM [7] of 34.7%, a growth at 10 µM [8] of -19.9% and a growth at 10 µM [9] of -48.5%. For the same molecule, the growth at 10 µM [10] was 16.8%, the growth at 10 µM [11] was 38.4% and the GI50 [12] was 1.94 µM. It also gave a GI50 [13] of 5.33 µM, a GI50 [14] of 5.74 µM and a GI50 [15] of 6.63 µM. For the same molecule, the GI50 [16] was 6.07 µM, the GI50 [17] was 5.99 µM and the GI50 [18] was 6.12 µM. For the same molecule, the GI50 [19] was 6.26 µM, the GI50 [20] was 7.41 µM and the GI50 [21] was 5.9 µM. For the same molecule, the GI50 [22] was 9.91 µM, the GI50 [23] was 7.83 µM and the IC50 [24] was 9 µM.

From ChEMBL document CHEMBL2380254, “Optimization of tocotrienols as antiproliferative and antimigratory leads” (Eur J Med Chem, 2013)
